Data set [1] can be described thus: Percent free human plasma protein binding after administration of the compound. In kind it is functional.
Data set [2] deals with Rattus norvegicus. Briefly: Percent free rat plasma protein binding after administration of the compound. In kind it is functional.
In data set [3] the target is Prothrombin (Homo sapiens, UniProt P00734). Nature of the data set: Inhibition constant against human Thrombin.
Data set [4] relates to Rattus norvegicus. Briefly: Effect (10 ug/kg/min) on FeCl3 induced clot formation on carotid artery, expressed as no. of vessel occlusions out of 5 rats. In kind it is functional. The method in brief:
(§1)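 Anesthetized rats given test compound by intravenous infusion at 10 µg/kg/min for 180 min. Topical FeCl3 applied to the carotid artery at 120 min post dose, then carotid blood flow monitored for 60 min. Result is the number of animals with occluded vessels (n = 5 or 6).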

A short description of data set [5]: Area under the curve in dog when administered 1 mg/kg perorally. It counts as ADME, organism-based, Canis lupus familiaris. The arrangement: dose 1 mg/kg, route oral. As to conditions: in vivo, po. The method in brief:
(§2)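 Amorphous TFA salts given orally at 1 mg/kg in 1% methocel to beagle dogs (n = 2). Blood sampled over 8 h post dose plus a final 24 h sample. Drug isolated from plasma by solid-phase extraction and quantified by LC–MS/MS against a standard curve. AUC and t1/2 derived from the concentration–time curve.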

Data set [6] can be described thus: Plasma half life in dog when administered 1 mg/kg perorally. The arrangement: dose 1 mg/kg, route oral. Particulars: po. In kind it is ADME, organism-based, Canis lupus familiaris. The method in brief: as §2
Data set [7] relates to Rattus norvegicus. Briefly: Effect (10 ug/kg/min) on FeCl3 induced clot formation on carotid artery, expressed as no. of vessel occlusions out of 6 rats. In kind it is functional. The method in brief:
as §1

Broadly, the Ki is the equilibrium dissociation constant of an inhibitor or competing ligand from its target. For orientation: AUC means the area under the concentration-time curve, a measure of exposure. Read a low AUC as less exposure. By half-life is commonly meant the time needed for the level to fall by half in the phase considered. A higher half-life goes with slow loss. Turning to `NCc1ccc(Cl)cc1CNC(=O)[C@@H]1CCCN1C(=O)CO`, the results for the Activity in data set [1], in data set [2] and in data set [4] were 1%, 9% and 4, respectively. In data set [3], this compound gave a Ki of 0.5 nM. Besides, the AUC in data set [5] is 30 µM·h. This compound showed a half-life in data set [6] of 13 h.
Take `CC(C)(C1CC1)[C@@H](O)C(=O)N1CC[C@H]1C(=O)NCc1cc(Cl)ccc1CN`: the Activity in data set [1] stood at 11%; in data set [2] it was 17%; in data set [4] it was 0. This compound also showed a Ki in data set [3] of 3.7 nM. This compound returned an AUC in data set [5] of 11 µM·h. In data set [6], this compound had a half-life of 4.7 h.
The compound `C[C@](O)(C(=O)N1CCC[C@H]1C(=O)NCc1cc(Cl)ccc1CN)c1ccccc1` gave an inhibitory constant (Ki) in data set [3] of 4.7 nM. In data set [5], this compound gave an exposure (AUC) of 21 µM·h. Moreover, the half-life in data set [6] is 3.1 h.
`NCc1ccc(Cl)cc1CNC(=O)[C@@H]1CCCN1C(=O)[C@@H](O)c1ccccc1` came in with a Ki in data set [3] of 80 nM.
Consider `CC(C)(C)[C@@H](O)C(=O)N1CCC[C@H]1C(=O)NCc1cc(Cl)ccc1CN`, for which the figures for the Activity in data set [1], in data set [2] and in data set [7] were 24%, 54% and 0, respectively. The affinity in data set [3] corresponds to a Ki of 2.1 nM. The compound further gave an AUC in data set [5] of 10 µM·h. This compound also gave a half-life in data set [6] of 5.4 h.
On to `NCc1ccc(Cl)cc1CNC(=O)[C@@H]1CCCN1C(=O)[C@H](O)c1ccccc1`, for which the Ki in data set [3] turned out to be 0.9 nM. Besides, the AUC in data set [5] was 1.4 µM·h. This compound also had a half-life in data set [6] of 2 h.
For `CC(C)[C@@H](O)C(=O)N1CCC[C@H]1C(=O)NCc1cc(Cl)ccc1CN`, the results for the Activity in data set [1], in data set [2] and in data set [7] were 63%, 60% and 2, respectively. In data set [3], this compound displayed a Ki of 5.6 nM. Also, the AUC in data set [5] is 4.9 µM·h. For the same compound, the half-life in data set [6] is 4.2 h.
In the case of `CC(C)(C)[C@@H](O)C(=O)N1CC[C@H]1C(=O)NCc1cc(Cl)ccc1CN`, the Activity in data set [1] turned out to be 21%; in data set [2], 26%; in data set [4], 0. Further, affinity in data set [3] was put at a Ki of 5 nM. The compound also displayed an AUC in data set [5] of 3.5 µM·h. Also, the half-life in data set [6] was 3.4 h.
As to `NCc1ccc(Cl)cc1CNC(=O)[C@@H]1CCCN1C(=O)[C@H](O)C1CCCCC1`, the Activity in data set [1] amounted to 4%; in data set [2], 36%; in data set [7] it was 0. In addition, the Ki in data set [3] stood at 0.27 nM. In data set [5], this compound displayed an AUC of 1.7 µM·h. The half-life in data set [6] was 2 h.
Regarding `C[C@@](O)(C(=O)N1CCC[C@H]1C(=O)NCc1cc(Cl)ccc1CN)c1ccccc1`, the Activity came to 15% in data set [1], 24% in data set [2] and 1 in data set [7]. In data set [3], this compound displayed a Ki of 2.7 nM. This compound had an AUC in data set [5] of 14 µM·h. Moreover, the half-life in data set [6] is 3.4 h.
